# Screening data (PubChem BioAssay)
# Hits are enriched below; roughly 3.3% of the tested compounds scored in any of these assays.
# SENP7 inh – inhibitors of human SENP7 protease; recombinant SENP7, Z-RLRGG-aminoluciferin luminescence, 40 min; inhibition, % at 5 µM; hit rate 1.5% among 330,000; AID 434973;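 active = inhibition above about 50% at the single test dose, limit read from the data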
# SENP6 inh – inhibitors of human SENP6 protease | AID 2599 | inhibition, % at 10 µM | Q9GZR1 | Recombinant SENP6 catalytic domain, aminoluciferin luminescence | hit rate 1.8% among 330,000;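 active = inhibition above about 50% at the single tested dose, limit read from the data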
# Target sequence (Q9GZR1 628-1112 limits assumed): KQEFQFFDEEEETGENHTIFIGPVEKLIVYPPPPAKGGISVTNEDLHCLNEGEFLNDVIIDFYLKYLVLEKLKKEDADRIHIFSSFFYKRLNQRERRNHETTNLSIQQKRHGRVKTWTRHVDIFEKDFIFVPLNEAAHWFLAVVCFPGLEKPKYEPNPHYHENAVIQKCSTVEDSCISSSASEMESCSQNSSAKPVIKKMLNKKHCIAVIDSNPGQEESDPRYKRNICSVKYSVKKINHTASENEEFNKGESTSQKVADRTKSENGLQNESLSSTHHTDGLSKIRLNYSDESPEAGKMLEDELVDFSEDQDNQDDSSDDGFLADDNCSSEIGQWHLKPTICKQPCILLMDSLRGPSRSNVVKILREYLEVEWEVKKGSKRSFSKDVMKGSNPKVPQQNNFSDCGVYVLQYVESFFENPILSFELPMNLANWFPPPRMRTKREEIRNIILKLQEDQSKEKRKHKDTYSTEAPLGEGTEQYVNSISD
# SENP1 FRET inh – SENP1 (human) catalytic domain inhibition. Q9P0U3. recombinant SENP1 catalytic domain, CyPet-SUMO1-YPet FRET cleavage. inhibition, % at 10 µM. hit rate 0.21% among 360,000. AID 624204;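 active = inhibition at least 30% at 10 µM, raw YFP signal under a set limit, fluorescence ratio 0.5 to 1.5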
#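 Material – human SENP1 catalytic domain · Input – SENP1 enzyme, 20 pM final · Compound dosing – single concentration of 10 µM compound, 0.5% DMSO final · Timing – enzyme reaction for 50 min at room temperature, dark · Measured by – FRET fluorescence in CFP and YFP emission channels · Control set – no-enzyme wells low, DMSO-plus-enzyme wells high control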
# SENP8 block-1 – SENP8 (human) protease inhibition | inhibition, % at 20 µM | recombinant SENP8, Nedd8 substrate fluorescence | Q96LD8 | AID 602440 | hit rate 0.64% among 360,000; in the data active = inhibition mostly above about 40%, no sharp cut-off; inactive = mostly below about 27%
# NRP1-CendR mod – alters CendR peptide binding to human NRP-1. O14786. FAM-RPARPAR peptide binding to NRP-1, fluorescence polarization. inhibition, % at 25 µM. hit rate 0.85% among 360,000;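 active = inhibition or corrected inhibition above about 18%, plus a signal ratio from 0.5 to 1.5, limit read from the data, passing the limit was not always enough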
# SENP8 block-2 – SENP8 protease inhibition; inhibition, % at 10 µM; hit rate 1.2% among 330,000; Q96LD8; purified SENP8, Z-RLRGG-aminoluciferin cleavage, luminescence; in the data active = inhibition above about 50%
# SENP8 confirm – human SENP8 inhibition, confirmed; shares compounds with SENP7 inh; Recombinant SENP8, Z-RLRGG-aminoluciferin luminescence, 60 min; inhibition, % at 12.5 µM; hit rate 40% among 6,200; AID 488912;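 active = mean inhibition across replicates above about 50%, limit read from the data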
# SENP6 conf – confirmation of human SENP6 protease inhibitors; shares compounds with SENP7 inh; recombinant SENP6, Z-RLRGG-aminoluciferin luminescence; inhibition, % at 12.5 µM; hit rate 58% among 6,200
# SENP7 conf – human SENP7 inhibition, confirmed | hit rate 69% among 6,200 | recombinant SENP7, Z-RLRGG-aminoluciferin luminescence, 40 min | shares compounds with SENP7 inh | inhibition, % at 12.5 µM | AID 488917
# Casp3 SENP sel – inhibits human caspase-3 in SENP selectivity test; shares compounds with SENP7 inh; purified caspase-3, Z-DEVD-aminoluciferin luminescence, 60 min; inhibition, % at 12.5 µM; hit rate 60% among 6,200;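 active = mean inhibition above about 50%, limit read from the data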
# Target sequence (P42574 28-227 limits assumed): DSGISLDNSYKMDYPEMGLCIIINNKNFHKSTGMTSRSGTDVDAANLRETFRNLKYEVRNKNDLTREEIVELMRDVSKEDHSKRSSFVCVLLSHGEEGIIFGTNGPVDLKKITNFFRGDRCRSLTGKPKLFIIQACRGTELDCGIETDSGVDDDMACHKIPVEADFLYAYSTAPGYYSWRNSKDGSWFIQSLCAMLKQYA
# SENP luc ctr – counter-screen for SENP inhibitors: luminescence interference | shares compounds with SENP7 inh | Pre-incubated SENP8/Z-RLRGG-aminoluciferin, luciferase luminescence interference | inhibition, % at 12.5 µM | hit rate 39% among 6,200;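 active = mean inhibition above about 50% when retested at one dose, limit read from the data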
# A number is an active result; – = inactive; · = no result given.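 Rule for the calls, unless noted: active = mean inhibition above about 50% in the one-dose retest (limit read from the data); inactive = the rest.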
SMILES,SENP7 inh,SENP6 inh,SENP1 FRET inh,SENP8 block-1,NRP1-CendR mod,SENP8 block-2,SENP8 confirm,SENP6 conf,SENP7 conf,Casp3 SENP sel,SENP luc ctr
Cc1ccc(-c2nc3ncccn3c2Nc2ccc3c(c2)OCCO3)cc1,–,–,–,–,–,–,·,·,·,·,·
COc1ccccc1Cc1c(C(C)(C)C)nc2ccc(C)cn12,·,·,–,–,–,·,·,·,·,·,·
O=C(/C=C/c1ccc([N+](=O)[O-])cc1)Nc1cccnc1,58,71,–,–,–,–,–,64,92,77,–
CSc1nc2sc3c(c2c(=O)n1C)CCC(C)C3 (configuration not stated),50,63,–,–,–,–,–,–,–,–,–
COc1ccc(NC(=O)CSCC(=O)Nc2sccc2C#N)cc1,–,–,–,–,–,–,·,·,·,·,·
Cn1c(=O)c2[nH]c(CCc3ccncc3)nc2n(C)c1=O,·,·,–,–,–,·,·,·,·,·,·
COC(=O)c1ccc(-c2nc3ccc(C)cc3o2)cc1,70,–,–,–,–,–,–,–,–,–,–
COc1ccccc1C1NC(=O)NC(C)=C1C(=O)Nc1cccc(C)c1C (configuration not stated),–,–,–,–,–,–,·,·,·,·,·
C#CCOc1ccc(CNC[C@H]2O[C@@H](n3ccc(=O)[nH]c3=O)[C@H](O)[C@@H]2O)cc1,·,·,–,–,–,·,·,·,·,·,·
COc1cc(NC(=O)n2ncc3cc(Cl)ccc32)cc(OC)c1,–,–,–,–,–,54.1,–,–,–,–,–
Cc1nc2ccc(S(=O)(=O)N(C)CC(=O)NCc3ccc4c(c3)OCO4)cc2s1,–,–,–,–,–,–,·,·,·,·,·
O=Cc1ccc(N2Cc3ccccc3C2)cc1,–,68,–,–,–,54,–,55,81,66,–
COc1cccc(C(=O)Cn2c(NCCO)nc3ccccc32)c1,–,–,–,–,–,–,·,·,·,·,·
FC(F)(F)c1cc(Cl)c2nc(-c3ccccc3)cn2c1,86.8,83.3,–,–,–,76.0,–,81.3,94.4,68.7,–
CCC(Oc1ccccc1)C(=O)N1CCN(S(=O)(=O)c2ccccc2)CC1 (configuration not stated),–,–,–,–,–,–,·,·,·,·,·
COCc1cccc(-c2csc(C(C)(NC(C)=O)c3ccc(OC)cc3)n2)c1 (configuration not stated),·,·,–,–,–,·,·,·,·,·,·
CCOC(=O)C1(C)CCCCCN1C(=O)c1csnn1 (configuration not stated),·,·,–,–,–,·,·,·,·,·,·
CSCCC(NC(=O)OC(C)(C)C)C(=O)Oc1ccc2c(=O)c(-c3ccc4c(c3)OCCO4)coc2c1 (configuration not stated),–,62,–,–,–,–,–,–,58,76,–
CN(Cc1ccccc1)C(=O)[C@@H]1CCCN1C(=O)[C@@H]1CCCN1C(=O)c1cccc2ccccc12,·,·,–,–,–,·,·,·,·,·,·
O=C(O)c1ccccc1CSc1nc2ccccc2o1,62,85,–,–,–,57,77,75,91,90,81
COc1cc(N/N=C/c2ccc(N(C)C)cc2)ncn1,97,96,–,–,–,93,70,81,94,78,–
Cc1cnc(NC(=O)c2cc3c(s2)CCCC3)s1,85,88,–,–,–,81,88,88,97,79,56
Cc1nn(-c2ccc(F)cc2)c2sc(C(=O)O)cc12,98,–,–,–,–,–,–,–,–,–,–
COc1ccccc1/C=C1\SC(=S)N(CCC(=O)Nc2ccc(C(=O)O)c(O)c2)C1=O,–,72,–,–,–,64,77,76,79,–,81
CCOC(=O)C1=CCN(S(=O)(=O)c2ccc(Cl)cc2)C1c1cccc(C)c1 (configuration not stated),·,·,–,–,–,·,·,·,·,·,·
SMILES,SENP7 inh,SENP6 inh,SENP1 FRET inh,SENP8 block-1,NRP1-CendR mod,SENP8 block-2,SENP8 confirm,SENP6 conf,SENP7 conf,Casp3 SENP sel,SENP luc ctr
Cc1cc(-c2csc(NC(=O)C3=COCCO3)n2)c(C)n1C,–,–,–,–,–,–,·,·,·,·,·
Cc1ccc(-c2nc3cc(N)ccc3o2)c(C)c1,67,83,–,–,–,69,58,73,92,55,–
C#Cc1ccc2c(c1)COc1c3ccccc3nn1-2,71.5,95.6,–,–,–,93.0,76.2,96.3,101.2,91.7,51.9
Cc1cc2nc(CN(C)C(=O)C3CCC(=O)N(C4CCCC4)C3)[nH]c2cc1C (configuration not stated),·,·,–,–,–,·,·,·,·,·,·
COCCNC(=O)C1CCCN(C(=O)/C=C/c2ccccc2)CC1 (configuration not stated),·,·,–,–,–,·,·,·,·,·,·
CC1=C(C(=O)N2CCCCCC2)CC(CC(=O)NCCCN(C)C)C(=O)N1Cc1ccccc1 (configuration not stated),·,·,–,–,–,·,·,·,·,·,·
Nc1nc2c(ncn2[C@@H]2O[C@H](CNC(=O)[C@H](N)Cc3cncn3COCc3ccccc3)[C@@H](O)[C@H]2O)c(=O)[nH]1,·,·,–,–,–,·,·,·,·,·,·
O=C(Nc1cccc(C(F)(F)F)c1)c1csc([C@@H]2O[C@H](CO)[C@@H](O)[C@H]2O)n1,·,·,–,–,–,·,·,·,·,·,·
CN(C)c1ccccc1-c1cc(NC=O)c2ncc(-c3cccc(C(F)(F)F)c3)n2c1,·,·,–,–,–,·,·,·,·,·,·
COc1ccccc1CNC(=O)c1ccc2nc(C)c(N(C)Cc3ccc(NC(C)=O)cc3)n2c1,·,·,–,–,–,·,·,·,·,·,·
O=C(c1cc(-c2ccc(Cl)cc2Cl)on1)N1CCCC1,75,87,–,–,–,78,–,–,51,–,–
CCOc1ccc(NS(=O)(=O)c2ccc(OCC(=O)N3CCCC3)cc2)cc1,91,–,–,–,–,–,–,–,–,–,–
CSc1nc2sc3c(c2c(=O)n1C)CCC3,–,–,–,–,–,–,·,·,·,·,·
CC(=O)NC(c1ccccc1)c1nc(-c2cccc(C#N)c2)cs1 (configuration not stated),·,·,–,–,–,·,·,·,·,·,·
O=C(O)c1ccc(NCCC2=CCCCC2)c([N+](=O)[O-])c1,–,86,–,–,–,82,–,87,97,88,78
Cc1[nH]n(-c2ccccc2)c(=O)c1N=Nc1cccc(Cl)c1,–,–,–,–,–,–,·,·,·,·,·
